In ChEMBL document CHEMBL3751737, “Synthesis, antibacterial and cytotoxic activities of new biflorin-based hydrazones and oximes” (2016):
Values after ≈ are worked out from the molar mass of the structure shown. Active and inactive are the calls of the source. The rule behind the calls is not given here.

How the values were obtained:
Type in all cases: functional
Staphylococcus aureus [1] = test: Antibacterial activity against Staphylococcus aureus 358 after 24 hrs by broth microdilution method
Method in brief: (§1)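 Broth microdilution in BHI following CLSI M100-S16. Strains were activated in BHI for 24 h at 35 ± 2 °C, adjusted to 0.5 McFarland, and diluted to a final inoculum of 5 x 10^5 CFU/mL. Samples were dissolved in water/DMSO and tested at final 512-8 µg/mL, in triplicate. Plates were incubated 24 h at 35 ± 2 °C, then 0.01% resazurin was added. MIC was the lowest concentration preventing the visual blue-to-red change. Amikacin, gentamicin and neomycin served as positive controls.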

Staphylococcus aureus [2] = test: Antibacterial activity against Staphylococcus aureus ATCC 25923 after 24 hrs by broth microdilution method; method in brief: as §1
HCT-116 = test: (§2) Cytotoxicity against human HCT116 cells assessed as growth inhibition at 5 ug/ml after 72 hrs by MTT assay
Method in brief: (§3)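 Cells were maintained in RPMI 1640 with 10% FBS and 1% antibiotic at 37 °C under 5% CO2. Samples were dissolved in DMSO and tested at a single 5 µg/mL for 72 h. Viability was read by MTT: 3 h incubation, formazan dissolved in DMSO, absorbance at 595 nm. Results were graded on an intensity scale.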

Enterococcus faecalis = test: Antibacterial activity against Enterococcus faecalis ATCC 4083 after 24 hrs by broth microdilution method; method in brief: as §1
OVCAR-8 = test: (§4) Cytotoxicity against human OVCAR8 cells assessed as growth inhibition at 5 ug/ml after 72 hrs by MTT assay
Method in brief: (§5)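 Cells were grown in RPMI 1640 with 10% FBS and 1% antibiotic at 37 °C under 5% CO2, and seeded at 0.1 x 10^6 cells/mL. Samples were dissolved in DMSO and tested at 5 µg/mL for 72 h. MTT was added for 3 h, the precipitate was dissolved in DMSO, and absorbance was read at 595 nm. Potential was rated on an intensity scale.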

Proteus vulgaris = test: Antibacterial activity against Proteus vulgaris ATCC 13315 after 24 hrs by broth microdilution method; method in brief: as §1
SF-295 = test: (§6) Cytotoxicity against human SF295 cells assessed as growth inhibition at 5 ug/ml after 72 hrs by MTT assay; method in brief: as §5
Escherichia coli [3] = test: Antibacterial activity against Escherichia coli 27 after 24 hrs by broth microdilution method; method in brief: as §1
Escherichia coli [4] = test: Antibacterial activity against Escherichia coli ATCC 10536 after 24 hrs by broth microdilution method; method in brief: as §1
[5] = as §2; settings: HCT-116, 72 h, read-out: GI; method in brief: as §3
Aeromonas caviae = test: Antibacterial activity against Aeromonas caviae ATCC 15468 after 24 hrs by broth microdilution method; settings: ATCC 15468, 24 h
Bacillus cereus = test: Antibacterial activity against Bacillus cereus ATCC 33018 after 24 hrs by broth microdilution method; settings: ATCC 33018, 24 h
Escherichia coli [6] = test: Antibacterial activity against Escherichia coli ATCC 25922 after 24 hrs by broth microdilution method; settings: ATCC 25922, 24 h
Shigella flexneri = test: Antibacterial activity against Shigella flexneri ATCC 12022 after 24 hrs by broth microdilution method; settings: ATCC 12022, 24 h
[7] = as §4; settings: OVCAR-8, 72 h, read-out: GI; method in brief: as §5
Staphylococcus aureus [8] = test: Antibacterial activity against Staphylococcus aureus ATCC 12624 after 24 hrs by broth microdilution method; settings: ATCC 12624, 24 h
Listeria monocytogenes = test: Antibacterial activity against Listeria monocytogenes ATCC 19117 after 24 hrs by broth microdilution method; settings: ATCC 19117, 24 h
[9] = as §6; settings: SF-295, 72 h, read-out: GI; method in brief: as §5
Pseudomonas aeruginosa = test: Antibacterial activity against Pseudomonas aeruginosa ATCC 15442 after 24 hrs by broth microdilution method; settings: ATCC 15442, 24 h
Klebsiella pneumoniae = test: Antibacterial activity against Klebsiella pneumoniae ATCC 10031 after 24 hrs by broth microdilution method; settings: ATCC 10031, 24 h
Staphylococcus aureus [10] = test: Antibacterial activity against Staphylococcus aureus ATCC 6538 after 24 hrs by broth microdilution method; settings: ATCC 6538, 24 h
Staphylococcus aureus [11] = test: Antibacterial activity against Staphylococcus aureus ATCC 12692 after 24 hrs by broth microdilution method; settings: ATCC 12692, 24 h
Vibrio cholerae = test: Antibacterial activity against Vibrio cholerae ATCC 15748 after 24 hrs by broth microdilution method; settings: ATCC 15748, 24 h
[12] = Staphylococcus aureus, 358, 24 h

Molecule | MIC (Staphylococcus aureus [1]; [12]) [mg/L] | MIC (Staphylococcus aureus [2]; ATCC 25923, 24 h) [mg/L] | growth inhibition (GI) (HCT-116) | MIC (Enterococcus faecalis; ATCC 4083, 24 h) [mg/L] | growth inhibition (GI) (OVCAR-8) | MIC (Proteus vulgaris; ATCC 13315, 24 h) [mg/L] | growth inhibition (GI) (SF-295) | MIC (Escherichia coli [3]; Escherichia coli, 27, 24 h) [mg/L] | MIC (Escherichia coli [4]; ATCC 10536, 24 h) [mg/L] | also measured
CCO/N=C1\C(=O)C(C)=C2OC=C(CCC=C(C)C)c3ccc(C)c1c32 | 64 (≈ 182 µM) | 32 (≈ 91.1 µM) | inactive | 16 (≈ 45.5 µM) | inactive | 512 (≈ 1460 µM) | inactive | 128 (≈ 364 µM) | 512 (≈ 1460 µM) | –
CC(C)=CCCC1=COC2=C(C)C(=O)C(=O)c3c(C)ccc1c32 | 128 (≈ 415 µM) | 64 (≈ 208 µM) | – | 32 (≈ 104 µM) | – | 16 (≈ 51.9 µM) | – | 256 (≈ 830 µM) | 128 (≈ 415 µM) | inhibition of growth at 5 µg/mL [5]: 75%; MIC (Aeromonas caviae): ≥ 1020 mg/L; MIC (Bacillus cereus): ≥ 1020 mg/L; MIC (Escherichia coli [6]): ≥ 1020 mg/L; MIC (Shigella flexneri): ≥ 1020 mg/L; inhibition of growth at 5 µg/mL [7]: 75%; MIC (Staphylococcus aureus [8]): ≥ 1020 mg/L; MIC (Listeria monocytogenes): ≥ 1020 mg/L; inhibition of growth at 5 µg/mL [9]: 75%; MIC (Pseudomonas aeruginosa): ≥ 1020 mg/L; MIC (Klebsiella pneumoniae): ≥ 1020 mg/L; MIC (Staphylococcus aureus [10]): ≥ 1020 mg/L; MIC (Staphylococcus aureus [11]): ≥ 1020 mg/L; MIC (Vibrio cholerae): ≥ 1020 mg/L
NCC1O[C@H](O[C@H]2[C@@H](O)[C@H](O[C@H]3[C@H](O)[C@@H](N)C[C@@H](N)[C@@H]3O[C@H]3O[C@H](CN)[C@@H](O)[C@H](O)[C@H]3N)O[C@@H]2CO)[C@H](N)[C@@H](O)[C@@H]1O (some centres not stated) | 32 (≈ 52.1 µM) | 32 (≈ 52.1 µM) | – | 128 (≈ 208 µM) | – | 512 (≈ 833 µM) | – | 128 (≈ 208 µM) | 512 (≈ 833 µM) | –
CO/N=C1\C(=O)C(C)=C2OC=C(CCC=C(C)C)c3ccc(C)c1c32 | 64 (≈ 190 µM) | 32 (≈ 94.8 µM) | inactive | 32 (≈ 94.8 µM) | inactive | 64 (≈ 190 µM) | inactive | 128 (≈ 379 µM) | ≥ 1020 | –
CC(C)=CCCC1=COC2=C(C)C(=O)/C(=N\Nc3ccccc3)c3c(C)ccc1c32 | ≥ 1020 | 256 (≈ 642 µM) | inactive | 512 (≈ 1280 µM) | inactive | ≥ 1020 | inactive | ≥ 1020 | ≥ 1020 | –
CC(C)=CCCC1=COC2=C(C)C(=O)/C(=N\Nc3ccc([N+](=O)[O-])cc3[N+](=O)[O-])c3c(C)ccc1c32 | 512 (≈ 1050 µM) | 512 (≈ 1050 µM) | inactive | 512 (≈ 1050 µM) | inactive | 512 (≈ 1050 µM) | inactive | ≥ 1020 | 512 (≈ 1050 µM) | –
NCC[C@H](O)C(=O)N[C@@H]1C[C@H](N)[C@@H](O[C@H]2O[C@H](CN)[C@@H](O)[C@H](O)[C@H]2O)[C@H](O)[C@H]1O[C@H]1O[C@H](CO)[C@@H](O)[C@H](N)[C@H]1O [AMIKACIN] | 256 (≈ 437 µM) | 256 (≈ 437 µM) | – | 256 (≈ 437 µM) | – | 512 (≈ 874 µM) | – | 128 (≈ 219 µM) | – | –
GENTAMICIN | – | – | – | – | – | – | – | – | – | MIC (Staphylococcus aureus [1]): 8 mg/L; MIC (Staphylococcus aureus [2]): 32 mg/L; MIC (Enterococcus faecalis): 32 mg/L; MIC (Proteus vulgaris): 64 mg/L; MIC (Escherichia coli [3]): 512 mg/L; MIC (Escherichia coli [4]): 128 mg/L
CC(C)=CCCC1=COC2=C(C)C(=O)/C(=N\O)c3c(C)ccc1c32 | ≥ 1020 | 256 (≈ 792 µM) | inactive | 256 (≈ 792 µM) | inactive | 512 (≈ 1580 µM) | inactive | 512 (≈ 1580 µM) | ≥ 1020 | –
